Screens as filed in PubChem BioAssay.
Shown are actives, neighbours in structure and some others; about 2.2% of the full set was active somewhere.
GSTO1 inh – counter-screen for RBBP9 inhibitors: inhibitors of human GSTO1. recombinant GSTO1, activity-based probe fluorescence polarization. P78417. inhibition, % at 5.96 µM. AID 1974. actives 1.1% (n = 300,000);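 active = inhibition above the campaign mean inhibition plus 3 SD, cut at about 35% in these data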;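 note: 0% = GSTO1-1 with DMSO and 100% = wells lacking GSTO1-1 enzyme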
Apaf-1 inh – human Apaf-1 inhibition; O14727; reconstituted apoptosome caspase-3 activity, DEVD-Rh110 fluorescence; actives 0.71% (n = 330,000); inhibition, % at 20 µM; AID 489030; active = inhibition of at least 40% at 20 µM;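 note: plate controls were DMSO wells for no effect and DEVD-CHO caspase inhibitor wells for full effect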
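Assay system – apoptosome proteins · Medium – Hepes buffer, pH 7.5 · Also added – cytochrome c with DEVD-Rh110 · Timing – 30 min compound preincubation, 50 min activation, room temperature · Detection – Rh110 fluorescence, excitation 480 nm, emission 540 nm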
UBC13 polyUb – blocks human UBC13 polyubiquitin chain formation | P61088 | TR-FRET | inhibition, % at 20 µM | actives 0.47% (n = 330,000); in the data active = inhibition above about 45%, passing the limit was not always enough; inconclusive = no clear call, values can overlap the other calls
Rin1 Abl inh – blocks binding of human Rin1 to Abl | AID 588664 | inhibition, % at 7.35 µM | actives 0.4% (n = 360,000) | P00519+Q13671 | TR-FRET Rin1/Abl binding, biochemical; in the data active = inhibition above about 5%, passing the limit was not always enough
SUMO HTRF inh – inhibitors of human SUMOylation (UBC9); HTRF SUMOylation assay, SAE1/SAE2 + UBC9, in vitro; inhibition, % at 35 µM; actives 0.36% (n = 290,000); AID 2006; in the data active = inhibition above about 50%, passing the limit was not always enough; inconclusive = no clear call, values can overlap the other calls
PAD4 inh – inhibitors of human PAD4; Q9UM07; recombinant PAD4, RCA probe fluorescence polarization; inhibition, % at 6.36 µM; actives 0.41% (n = 330,000);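 active = percent inhibition above a cutoff equal to the mean of all tested compounds plus 3 SD, cut at about 15% in these data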;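 note: 0% = PAD4 with RCA probe and DMSO and 100% = probe without PAD4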
Casp3 UBC13 ctr – inhibits human caspase-3 in UBC13 counter-screen; AID 488856; inhibition, % at 20 µM; actives 4% (n = 1,400); Recombinant caspase-3, Caspase-Glo 3/7 luminescence, 60 min; shares compounds with UBC13 polyUb;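 active = mean inhibition across replicates above about 26%, limit read from the data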;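 note: plate controls were DMSO with caspase-3 for no effect and DMSO wells lacking enzyme for full effect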
UBC13 confirm – confirmation of human UBC13 polyubiquitin inhibitors | shares compounds with UBC13 polyUb | UBC13 polyubiquitination, TR-FRET, biochemical | inhibition, % at 10 µM | actives 68% (n = 1,400); in the data active = inhibition above about 45%; inconclusive = no clear call, values can overlap the other calls
Starred values were filed as active, the others as inactive; ? = inconclusive; . = no result given.

SMILES	GSTO1 inh	Apaf-1 inh	UBC13 polyUb	Rin1 Abl inh	SUMO HTRF inh	PAD4 inh	Casp3 UBC13 ctr	UBC13 confirm
CC(O)(c1ccc(F)c(F)c1)c1nc(/C=C/c2ccc(C(F)(F)F)cc2)cs1 (configuration not stated)	.	.	.	2	.	.	.	.
CN(C)CCCNc1cc(C(C)(C)C)nc2c(-c3ccccc3)cnn12	0	15	66*	0	9	6	1	34
Cc1cc(OCC(=O)OC(C)C(=O)NC2CC2)c(C(C)C)cc1Cl (configuration not stated)	.	.	.	-2	.	.	.	.
O=C(CNc1ccccc1F)Nc1cccc(S(=O)(=O)N2CCCCC2)c1	.	23	-8	0	.	.	.	.
O=C(CSc1nnc(-c2cccc(Br)c2)o1)N1CCNC1=O	.	6	6	-1	.	-3	.	.
CC1=C(C(=O)OC(C)C)C(c2cccnc2)C2=C(CCCC2=O)N1 (configuration not stated)	1	-20	3	-2	1	-2	.	.
CCCCN1C[C@H](CSC)[C@@H](CC(=O)Nc2ccc(Br)cc2)C1=O	.	.	.	-3	.	.	.	.
NC(N)=N/N=C/c1ccc(OCc2ccc(Cl)cc2)cc1	-1	26	102*	0	12	0	22	120*
CC1C=CC=CC=CC=CC=CC=CC=CC(OC2OC(C)C(O)C(N)C2O)CC2OC(O)(CC(O)CC(O)C(O)CCC(O)CC(O)CC(=O)OC(C)C(C)C1O)CC(O)C2C(=O)O (configuration not stated)	.	.	.	0	.	.	.	.
COc1cc(-c2nc3ccc(N4CCN(C)CC4)cc3[nH]2)cc(OC)c1OC	11	10	45*	-1	?	-3	-1	37
O=C1c2cccc3cccc(c23)C(=O)N1Nc1ccccc1	5	6	52*	-2	12	5	-1	43
C/C(Cl)=C\Cn1c(O)c(N=NC(N)=S)c2ccccc21	6	15	84*	0	6	1	-4	102*
COc1ccc2nc(SCc3nc(N)nc(Nc4ccccc4)n3)[nH]c2c1	10	-4	46*	-2	17	2	-3	38
Cc1cc(C)c2sc(N(CCCN(C)C)C(=O)c3ccc(S(=O)(=O)N(C)Cc4ccccc4)cc3)nc2c1	1	37	96*	4	.	-2	2	115*
CCOC(=O)/C(=C\c1cccc(O)c1)c1nc2sc(C)c(C)c2c(=O)[nH]1	-3	-4	67*	-1	-5	1	-1	66*
CC(=O)N1C(=O)c2cccc3cccc(c23)C(=O)N1C(C)=O	2	-3	-9	.	1	2	.	.
CCOc1ccc(CCNC(=O)c2ccc(NC3=NC4CS(=O)(=O)CC4S3)cc2)cc1 (configuration not stated)	-3	0	-1	4	2	-2	.	.
CCOc1ccc(S(=O)(=O)Nc2ccc(C(=O)N(CC)CC(=O)NCc3cccs3)cc2)cc1	.	.	.	0	.	.	.	.
Nc1ncnc2c1ncn2[C@@H]1O[C@H](CN2CCCS2(=O)=O)[C@@H](O)[C@H]1O	.	-9	6	-2	.	-4	.	.
COc1ccc(NC(=O)CN2CCCC2c2cccs2)cc1S(=O)(=O)N1CCCCC1 (configuration not stated)	.	5	8	-1	.	2	.	.
Cn1nc(N)c2c(-c3ccc(Cl)cc3)c(C#N)c(N)nc21	2	3	72*	-3	7	-1	1	73*
CC[C@H](C)[C@@H](NC(=O)O[C@@H]1C(=O)c2cc(OC)ccc2O[C@H]1c1ccc(OC)c(Br)c1)C(=O)OC	4	20	46*	-4	-5	0	2	?
Cn1c(SCC(=O)NCC2CCCO2)ncc(C(=O)Nc2ccc(F)cc2)c1=O (configuration not stated)	8	0	59*	1	.	-3	96*	60*
Cc1c(C(=O)N2CCOCC2)c(S(=O)(=O)N2CCN(c3ccc(Cl)cc3)CC2)c(C)n1C	-3	-5	0	-2	9	2	.	.
O=C(O)c1ccc2c(c1)C(=O)N(c1nccs1)C2=O	-1	-18	8	-2	11	1	.	.
SMILES	GSTO1 inh	Apaf-1 inh	UBC13 polyUb	Rin1 Abl inh	SUMO HTRF inh	PAD4 inh	Casp3 UBC13 ctr	UBC13 confirm
c1ccc(C[C@H]2CNCCN2CCCCC2CCCCC2)cc1	-8	49*	61*	3	.	-3	3	68*
Cn1c2ccc(F)cc2c2nc3ccccc3nc21	1	4	51*	-1	13	0	9	14
NCCCC[C@@H]1NC(=O)c2cc([N+](=O)[O-])cc(F)c2NCCCC[C@@H](C(N)=O)NC(=O)[C@H](CCC(N)=O)NC1=O	2	-3	74*	1	3	-7	1	56*
Cc1c(CCO)c(=O)n2c([nH]c3ccccc32)c1C#N	-6	24	1	1	0	-3	.	.
O=C(COC(=O)c1c[nH]c2ccccc12)Nc1ccc(F)cc1	.	21	6	0	.	0	.	.
CCOC(=O)c1cc(-c2ccccc2)nc2ccc(C)cc12	-2	32	54*	1	-14	-5	-1	38
Cn1c2c(sc1=O)CCC2	.	.	.	0	.	.	.	.
Oc1cccc(NC(=S)N=Nc2c(O)[nH]c3ccc(Br)cc23)c1	-40	7	86*	0	-12	0	3	?
CCOc1cccc2sc(N(CCCN(C)C)C(=O)c3ccc(S(=O)(=O)N(CC)Cc4ccccc4)cc3)nc12	6	67*	51*	1	11	-3	-4	93*
Cc1ccsc1CNc1ncnc2ccc(-c3c(C)noc3C)cc12	.	13	46*	0	.	0	1	44
CCN(C1CCCCC1)S(=O)(=O)c1ccc(OC)c(C)c1	0	20	-4	0	3	1	.	.
COc1ccc(Nc2nc(Cl)nc(Nc3ccc(OC)cc3)n2)cc1	4	1	-5	0	26	-6	.	.
